Compound activity from PubChem.
UPR XBP1 act: activators of adaptive arm of unfolded protein response (XBP1); CHO-XBP1 luciferase reporter, IRE1-XBP1 UPR activation, luminescence; percent of tunicamycin response, DMSO as zero; activation, % at 20 µM; 0.33% of 330,000 active;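 active = versus positive control, 20 µM dose yields 30% or more activation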
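Material: CHO-XBP1 cells stably carrying IRE1-XBP1-driven luciferase reporter | Medium: F12 with 10% serum | Compound dosing: 20 µM single concentration, DMSO 1% | Incubation: Overnight seeding at 37 °C, 6 h compound treatment at 37 °C | Detection: Steady-Glo luminescence read | Read-out basis: % activation of reporter signal versus tunicamycin and DMSO controls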
Dynein transport: dynein cargo transport inhibition; z-score, hits read low; 0.47% of 220,000 active; 3617.4 mouse cells, GR-EGFP nuclear translocation imaging; test concentration mostly 20 µM; stimulated with dexamethasone, 1 µM; active compounds read low;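 active = plate z-score of nuclear minus cytoplasmic receptor signal below a set negative limit, without overly bright fluorescence or cell loss, cut at about -3.5 in these data, passing the limit was not always enough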;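 also: z-score of nuclear minus cytoplasmic ring GR-EGFP intensity difference per well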
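Buffer or medium: tet-free, stripped-serum medium; Also added: dexamethasone, 1.0 µM final; Technique: high-content fluorescence imaging after fixation; Times: 48 h induction, 1 h compound, 30 min dex at 37 °C; Read-out: per-cell GR-EGFP intensity, nucleus versus surrounding cytoplasmic ring, well-averaged.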
L major viab: Leishmania major promastigote growth inhibition. 9% of 200,000 active. inhibition, % at 10 µM. Leishmania major promastigotes, resazurin fluorescence viability; in the data active = inhibition above about 50%;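 also: promastigotes grown with compound for 44 hours at 28 °C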
UPR CHOP act: activators of apoptotic arm of unfolded protein response (CHOP) | CHO-CHOP luciferase reporter, UPR activation, luminescence; percent of tunicamycin response over DMSO baseline | activation, % at 10 µM | 0.34% of 330,000 active | AID 449763;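 active = at 10 µM dose, activation of 40% or more, normalized to positive control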
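Test system: CHO CHOP reporter cells. Input: 500 CHO-CHOP cells per well. Medium: F12 with 10% FBS. Technique: luciferase luminescence. Measure: percent activation relative to tunicamycin control. Dosing: 10 µM compound, 0.5% DMSO. Timing: 16-18 h cell attachment, then 6 h compound exposure, 37 °C.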
CHOP inhibitor: CHOP inhibition in unfolded protein response; 3.8% of 220,000 active; AID 2732; inhibition, % at 10 µM; CHO-K1 CHOP-promoter luciferase, tunicamycin-induced, 15-18 h;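 active = compounds that reduced the stress-induced luciferase reporter signal by more than about 70% of percent inhibition, limit read from the data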
T cruzi repl: blocks replication of Trypanosoma cruzi; 1.4% of 300,000 active; AID 1885; inhibition, % (no concentration beside the values); T. cruzi beta-gal in NIH3T3, luminescence, 90 h;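 active = mean inhibition across valid replicates above about 55%, limit read from the data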;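 also: signal also drops with host cell toxicity which is not excluded here; higher percent means less beta-gal luminescence so fewer parasites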
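System: mouse NIH/3T3 fibroblasts infected with β-gal-expressing T. cruzi Tulahuen C4 / Input: NIH/3T3 cells, 5,000 per well / Buffer or medium: Low-serum DMEM with 2% FBS / Probe or stimulus: 5000 reporter trypomastigotes per well / Schedule: ≥90 h infection period, 3 h prior cell attachment / Measured by: GalScreen luminescence, 60 min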
L major 1uM: L. major promastigote growth inhibition, 1 uM repeat; shares compounds with L major viab; resazurin fluorescence, 48 h; inhibition, % at 1 µM; 13% of 1,100 active; AID 1258;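 active = inhibition above about 50% in both repeat tests, limit read from the data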
Each line names hits and unclear results; the compound was inactive in the other large screens (follow-up assays come after a bar, where shown). The entries come from a sample that favours hits as a whole.

CC(C)CNC(=O)CSc1ccc(S(=O)(=O)N2CCN(C)CC2)cn1	none (no result: Dynein transport, L major viab, CHOP inhibitor, T cruzi repl)
CC(C)Oc1ccc(C(=O)OCC(=O)c2ccc[nH]2)cc1	none (no result: Dynein transport, L major viab, CHOP inhibitor, T cruzi repl)
CCc1ccc(N2CC(O)(c3cccs3)[N+]3=C2SCCC3)cc1 (stereo unspecified)	L major viab 72 (no result: T cruzi repl) | L major 1uM inactive
COc1ccccc1OC1OC2COC(c3ccco3)OC2C(O)C1NC(C)=O (stereo unspecified)	L major viab 65 | L major 1uM inactive
Nc1c(C(=O)NCCN2CCOCC2)c2nc3ccccc3nc2n1CCc1ccccc1F	L major viab 65 | L major 1uM inactive
O=C(OCc1ccccc1)N1CCOCCOCCN(C(=O)OCc2ccccc2)CCOCCOCC1	L major viab 61 | L major 1uM inactive
CCn1c(C)nc2cc(C(=O)NNC(=S)Nc3ccc(C)cc3)ccc21	none (no result: L major viab)
O=c1[nH]ncc(N2CCN(Cc3ccccc3)CC2)c1Cl	none
CC(=O)Nc1c2c(nn1-c1ccccc1)CSC2	none (no result: Dynein transport, L major viab, CHOP inhibitor)
Cc1cc(Cl)c(OCCCNC2CCCC2)c(Br)c1	none (no result: Dynein transport, L major viab, CHOP inhibitor)
O=C(O)c1sccc1Oc1ccc(NS(=O)(=O)c2ccccc2)cc1	none (no result: Dynein transport, L major viab, CHOP inhibitor)
Nc1nc(SCc2ccc([N+](=O)[O-])cc2)c2ncn([C@@H]3O[C@H](CO)[C@H](O)C3O)c2n1 (stereo partly specified)	none (no result: UPR XBP1 act, Dynein transport, L major viab, UPR CHOP act, T cruzi repl)
O=[N+]([O-])c1ccccc1S(=O)(=O)Oc1ccc(C(=S)N2CCOCC2)cc1	L major viab 81 | L major 1uM inactive
OC12CCCCC1C(c1ccc3c(c1)OCO3)N(Cc1ccccc1F)CC2 (stereo unspecified)	L major viab 60 | L major 1uM inactive
CCCSc1ncnc2c1oc1ccccc12	none
N#Cc1nnn(-c2cc(Cl)cc(Cl)c2)c1N	none (no result: L major viab)
CCOC(=O)c1sc(=S)sc1SCc1cccc(C(F)(F)F)c1	L major viab 61 | L major 1uM inactive
COc1cccc(COc2ccccc2C2Nc3ccc(Br)cc3C(=O)N2NC(=O)c2ccncc2)c1 (stereo unspecified)	L major viab 100 | L major 1uM inactive
OCC[C@@H]1C[C@H](O)[C@@H](O)[C@@]2(OCCc3ccccc32)O1	none (no result: Dynein transport, L major viab, CHOP inhibitor)
O=C(O)c1cc2c(s1)-c1ccccc1CC2	L major viab 53 | L major 1uM inactive
O=c1oc2ccccc2nc1/C=C(O)/C=C\c1ccccc1	L major viab 99 | L major 1uM inactive
Cc1ccc(-c2cc3cccc[n+]3cc2-c2ccc(C)cc2)cc1	L major viab 100, T cruzi repl 60 | L major 1uM 91
CNC(=S)N(CCc1cccc(C)c1)Cc1cc2cc(OC)c(OC)cc2[nH]c1=O	none
C=CCOc1nc(N2CCCC2)nc(N2CCCC2)n1	L major viab 96 | L major 1uM inactive
O=c1c2cn[nH]c2nc(SCc2c(F)cccc2F)n1-c1ccc(Cl)cc1	none
CCCc1n[nH]c2c1/C(=N/O)CC(c1ccccc1)C2 (stereo unspecified)	L major viab 81 | L major 1uM 59
CN(c1cccc(NC(=O)CCSc2ccccc2)c1)S(C)(=O)=O	none
C[C@H]1[C@H](c2ccccc2)C[C@@H](C(=O)O)C1(C)C	none (no result: Dynein transport, L major viab, CHOP inhibitor)
CCOC(=O)c1cnn(-c2nc(SC)nc3sc4c(c23)CCCC4)c1N	L major viab 60 | L major 1uM inactive
COc1ccc(C2NCCn3cccc32)cc1 (stereo unspecified)	L major viab 96 | L major 1uM inactive
CCN(CC)S(=O)(=O)c1ccc(OC)c(NC(=O)OCc2ccccc2)c1	none (no result: Dynein transport, L major viab, CHOP inhibitor)
Cc1c([N+](=O)[O-])nnn1-c1cc(Cl)cc(Cl)c1	L major viab 50, T cruzi repl 63 | L major 1uM inactive
O=C(COC(=O)Cc1ccsc1)Nc1ccc(Br)cc1F	none (no result: Dynein transport, L major viab, CHOP inhibitor, T cruzi repl)
CCOc1ccc(C2=Nc3ccccc3C(c3ccc(N4CCOCC4)cc3)=NN2)cc1	L major viab 63 | L major 1uM inactive
CN1CCC(C2(O)c3ccccc3CSc3sccc32)CC1 (stereo unspecified)	L major viab 67 (no result: T cruzi repl) | L major 1uM inactive
COC(=O)Cc1c[nH]c2cccc(OCC(O)CN(Cc3ccccc3)C(C)C)c12 (stereo unspecified)	L major viab 98 | L major 1uM inactive
Cc1ccnc(NC(=O)CCN2C(=O)c3ccccc3S2(=O)=O)n1	none (no result: Dynein transport, L major viab, CHOP inhibitor)
Cc1nnc(N2CCCCC2)c2ccccc12	L major viab 53 | L major 1uM inactive
COC(CNC(=O)C(=O)NCC1CCCN1S(=O)(=O)c1cccs1)OC (stereo unspecified)	none (no result: Dynein transport, L major viab, CHOP inhibitor)
Nn1c(-c2ccccc2Cl)nnc1-c1ccccc1Cl	L major viab 76 (no result: T cruzi repl) | L major 1uM inactive
COc1ccc(S(=O)(=O)N2CCN(c3ccc(F)cc3)CC2)cc1C(=O)N1CCOCC1	none (no result: Dynein transport, L major viab, CHOP inhibitor)
Nc1ncnc2c1nc(Sc1ccc(Cl)cc1)n2C1OC2COP(=O)(O)O[C@@H]2[C@@H]1O (stereo partly specified)	none (no result: UPR XBP1 act, Dynein transport, L major viab, UPR CHOP act, T cruzi repl)
CN(C)c1ccc(/C=C(/NC(=O)c2ccccc2)C(=O)N2CCCC2)cc1	none (no result: Dynein transport, L major viab, CHOP inhibitor)
S=C(NCC1CCCO1)c1ccc(Br)cc1 (stereo unspecified)	none (no result: Dynein transport, L major viab, CHOP inhibitor)
O=C(NC1CCCCC1)C(c1ccncc1)N(Cc1ccc(F)cc1)C(=O)c1ccccn1 (stereo unspecified)	none (no result: Dynein transport, L major viab, CHOP inhibitor)
Cc1[nH]n(-c2cccc3ccccc23)c(=O)c1/C=N/c1sc2c(c1C#N)CCC2	none
O=C(CSc1ccccc1C(=O)NCc1ccccc1)NC1CCCCCCC1	none
O=[N+]([O-])c1cc([N+](=O)[O-])c2n[nH]c(-c3ccccc3)c2c1	L major viab 98, CHOP inhibitor 72, T cruzi repl 71 | L major 1uM 53
CCOC(=O)c1c(NC(=O)CSc2nnc(-c3c[nH]c4ccccc34)n2CCOC)sc2c1CCCC2	L major viab 72 | L major 1uM inactive
C[C@H]1CC[C@H]2C(=O)N3[C@H](c4cccc(N5CCCC5=O)c4)[C@@H](C)CC[C@H]3C(=O)N2[C@@H]1c1cccc(N2CCCC2=O)c1	L major viab 82 | L major 1uM inactive
c1cc2c(cc1C1CCCCC1)c1c3n2CCN=C3CCC1	L major viab 101, T cruzi repl 71 | L major 1uM inactive
CCc1cccc(OCCOC(=O)CNS(=O)(=O)c2ccc(NC(C)=O)cc2)c1	none (no result: Dynein transport, L major viab, CHOP inhibitor, T cruzi repl)
N=C(N)CCCOc1ccccc1-c1ccccc1	L major viab 53 | L major 1uM inactive
COc1ccc(-n2nnnc2S(=O)(=O)CC(=O)N2CCCCC2)cc1	Dynein transport -3.9, L major viab 93 (no result: CHOP inhibitor, T cruzi repl) | L major 1uM inactive
CCNc1nc(NC(C)(C)C)nc(N(CC)n2cnnc2)n1	none
O=C(NN1CCOCC1)c1ccccc1	none (no result: Dynein transport, L major viab, CHOP inhibitor)
Cc1ccc(NC(=S)NC(NC(=O)c2ccco2)C(Cl)(Cl)Cl)cc1 (stereo unspecified)	L major viab 83 | L major 1uM inactive
